Reference: ChEMBL document CHEMBL4033788, “Novel Ligustrazine-Based Analogs of Piperlongumine Potently Suppress Proliferation and Metastasis of Colorectal Cancer Cells in Vitro and in Vivo” (J Med Chem, 2018)
Converted amounts (≈) assume the structure as drawn. The source made the active and inactive calls. The calls are words filed in the database; no cut-off is given here.

Legend:
[1] = Antiproliferative activity against human CCD-841 cells after 72 hrs by MTT assay; type: cell-based; details: CCD-841, 72 h
How it was run: (§1)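 Cells grown in RPMI 1640 with 10% FBS in 96-well plates overnight, then exposed to test agents in triplicate for 72 h. MTT (5 mg/mL stock) added for the last 4 h, formazan dissolved in DMSO, absorbance read at 570 nm. Inhibition = (1 − OD treated/OD control) × 100%.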

HT-29 = test: Antiproliferative activity against human HT-29 cells after 72 hrs by MTT assay; type: functional, cell-based; details: HT-29, 72 h; how it was run: as §1
SW-620 = test: Antiproliferative activity against human SW620 cells after 72 hrs by MTT assay; type: functional, cell-based; details: SW-620, 72 h; how it was run: as §1
U-87 MG = test: Antiproliferative activity against human U87MG cells after 72 hrs by MTT assay; type: functional, cell-based, U-87MG ATCC; how it was run: as §1
[2] = Solubility of compound in phosphate buffer at pH 7.4 after 8 hrs by HPLC analysis; type: physicochemical
How it was run: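 Compound was shaken in 50 mM phosphate buffer (pH 7.4) at 20 °C, centrifuged, and the supernatant analysed by HPLC. Conditions were a C18 column, acetonitrile–water 60/40 (v/v) at 1.0 mL/min, with detection at 254 nm. Run in triplicate.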

HCT-116 [3] = test: Cytotoxicity against human HCT116 cells at 2 to 50 nM after 24 to 48 hrs in presence of TGF-beta1 by MTT assay; type: cell-based; details: hct-116, 0.05 µM
How it was run: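 HCT-116 cells exposed to TGF-β1 (10 ng/mL) alone or combined with test agent at 2, 10 or 50 nM for 24, 48 or 72 h. Viability read by MTT (formazan in DMSO, 570 nm).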

HCT-8 = test: Antiproliferative activity against human HCT8 cells after 72 hrs by MTT assay; type: functional, cell-based; details: HCT-8, 72 h; how it was run: as §1
HCT-116 [4] = test: Antiproliferative activity against human HCT116 cells after 72 hrs by MTT assay; type: functional, cell-based; details: HCT-116, 72 h; how it was run: as §1
Mus musculus = test: Toxicity in BALB/c nude mouse xenografted with human HCT116 cells assessed as loss of body weight at 4 mg/kg, ip administered thrice a week for 6 consecutive weeks; type: organism-based; details: in vivo
How it was run: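 Lung metastasis model: HCT-116 cells in serum-free medium injected into tail vein of BALB/c nude mice, then randomized and given vehicle or compound ip (1, 2 or 4 mg/kg) three times a week. Body weight recorded weekly, survival monitored (n = 6); mice sacrificed after 40 days and lungs examined by H&E histology.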

HCT-116 [5] = test: Induction of ROS accumulation in human HCT116 cells at 10 uM after 3 hrs by DCFH-DA staining-based fluorescence microscopic analysis; type: functional, cell-based
How it was run: (§2)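 HCT-116 or CCD-841 cells treated at 10 μM for 3 h, stained with DCFH-DA, and imaged by fluorescence microscopy for green-fluorescent cells.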

K562 = test: Antiproliferative activity against human K562 cells after 72 hrs by MTT assay; type: functional, cell-based; details: K562, 72 h; how it was run: as §1
[6] = Induction of ROS accumulation in human CCD-841 cells at 10 uM after 3 hrs by DCFH-DA staining-based fluorescence microscopic analysis; type: cell-based; details: ccd-841, 3 h; how it was run: as §2
[7] = biological target: Glycogen synthase kinase-3 beta (Homo sapiens) (UniProt P49841); test: Inhibition of TGF-beta1-induced GSK-3beta phosphorylation in human HCT116 cells at 50 nM after 48 hrs by Western blot analysis; type: cell-based
How it was run: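 HCT-116 cells treated with or without TGF-β1 (10 ng/mL) for 48 h, with or without test agent. Lysates (20 μg/lane) run on 7.5% SDS-PAGE and transferred to PVDF. Probed for p-Akt (Ser473), Akt, p-GSK-3β (S9), GSK-3β, E-cadherin, MMP-9 and β-actin, detected by ECL. Densitometry relative to β-actin or total protein. Three independent experiments.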

[8] = Half life in Sprague-Dawley rat at 20 mg/kg, iv after 4 hrs by LC-MS/MS analysis; type: ADME, organism-based; details: in vivo
HCT-116 [9] = test: Antitumor activity against human HCT116 cells xenografted in BALB/c nude mouse assessed as tumor growth inhibition at 5 mg/kg, ip administered daily for 21 consecutive days relative to control; type: functional; details: HCT-116, ip, read-out: TGI
How it was run: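 Male BALB/c nude mice, 3–5 weeks old, inoculated subcutaneously with 1 × 10^7 HCT-116 cells. At about 75 mm³ tumor volume, randomized (n = 8/group) and dosed intraperitoneally daily. Volume by caliper as d² × D/2. At the end, tumors excised and weighed; inhibition = (Wcontrol − Wtreated)/Wcontrol × 100%.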

[10] = Induction of ROS accumulation in human CCD-841 cells at 1 to 10 uM up to 3 hrs by DCFH-DA staining-based fluorescence spectrometric analysis; type: cell-based; details: ccd-841, 3 h
How it was run: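 HCT-116 and CCD-841 cells treated in triplicate at 1, 5 and 10 μM for 1, 2 and 3 h. Intracellular ROS stained with DCFH-DA and fluorescence read on a microplate reader. Values expressed relative to DMSO control, from three separate experiments.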

HCT-116 [11] = test: Antimetastatic activity against human HCT116 cells xenografted in BALB/c nude mouse model assessed as reduction in lung metastatic tumor at 2 to 4 mg/kg, ip administered thrice a week for 6 consecutive weeks by H and E staining-based assay; type: functional, organism-based
How it was run: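 BALB/c nude mice received HCT-116 cells into the tail vein, then were randomized and dosed intraperitoneally (1, 2 or 4 mg/kg) three times weekly. Body weight recorded weekly. Lungs sectioned (4 μm), H&E stained, and nodule number and area scored blinded in three sections per mouse. Nodule counts n = 4–6 per group.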

HCT-116 [12] = test: Antiproliferative activity against human HCT116 cells at […] after 72 hrs by MTT assay relative to control; type: functional; details: HCT-116, 72 h
[13] = Acute toxicity in ICR mouse assessed as survival rate at 150 mg/kg, ip administered for 14 days relative to control; type: organism-based; details: in vivo

Chain of Glycogen synthase kinase-3 beta (Homo sapiens) (P49841 whole entry, looked up): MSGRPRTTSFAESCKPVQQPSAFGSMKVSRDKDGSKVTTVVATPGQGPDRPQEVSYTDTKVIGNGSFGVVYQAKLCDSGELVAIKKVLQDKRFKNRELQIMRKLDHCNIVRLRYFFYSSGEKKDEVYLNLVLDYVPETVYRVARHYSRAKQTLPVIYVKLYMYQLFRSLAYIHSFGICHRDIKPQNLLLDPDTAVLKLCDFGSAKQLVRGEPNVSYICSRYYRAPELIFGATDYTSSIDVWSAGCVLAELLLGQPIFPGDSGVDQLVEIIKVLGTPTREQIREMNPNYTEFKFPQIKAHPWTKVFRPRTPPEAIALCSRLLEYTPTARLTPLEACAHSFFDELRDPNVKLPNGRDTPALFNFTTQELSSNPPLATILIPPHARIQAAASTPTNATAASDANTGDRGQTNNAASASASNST

SMILES	IC50 [1]	IC50 (HT-29)	IC50 (SW-620)	IC50 (U-87 MG)	solubility at 8 h [2]	Activity (HCT-116 [3])	IC50 (HCT-8)	IC50 (HCT-116 [4])	Activity (Mus musculus)	Activity (HCT-116 [5])	IC50 (K562)	Activity [6]	inhibition [7]	half-life [8]	inhibition in vivo at 5 mg/kg (HCT-116 [9])	Activity [10]	Activity (HCT-116 [11])	inhibition at […] (HCT-116 [12])	survival at 336 h [13]
COc1cc(/C=C/C(=O)N2CCC=CC2=O)cc(OC)c1OC [PIPLARTINE]	44.3 µM	2650 nM	4620 nM	17.3 µM	0.32 µg/mL (≈ 1.01 µM)	Non-Toxic	4100 nM	8.13 µM	Non-Toxic	Active	5050 nM	Toxic	Active	172 min	60.6%	–	–	–	–
Cc1nc(C)c(/C=C/C(=O)N2CCC=C(Cl)C2=O)nc1C	51.6 µM	540 nM	870 nM	3.43 µM	74.6 µg/mL (≈ 244 µM)	Non-Toxic	1210 nM	0.3 µM	Non-Toxic	Active	250 nM	Toxic	–	130 min	71.4%	Non-Toxic	Active	82.9%	40%
